Data reported in ChEMBL document CHEMBL3826879, “Synthesis and biological evaluation of analogues of the potent ADAM8 inhibitor cyclo(RLsKDK) for the treatment of inflammatory diseases and cancer metastasis” (Bioorg Med Chem, 2016).
Where a SMILES comes first, the peptide text is derived from it. Bridges are numbered along the chain shown (N, C = ends). [ ]: non-standard residue; d: D form. Arg(NO2) = N=C(NCCC[C@H](N)C(=O)O)N[N+](=O)[O-]; Lys(Me3) = C[N+](C)(C)CCCC[C@H](N)C(=O)O; hArg = N=C(N)NCCCC[C@H](N)C(=O)O; tBuAla = CC(C)(C)C[C@H](N)C(=O)O; Cit = NC(=O)NCCC[C@H](N)C(=O)O; hLeu = CC(C)CC[C@H](N)C(=O)O; β3hS = N[C@@H](CO)CC(=O)O; Nle = CCCC[C@H](N)C(=O)O; Orn = NCCC[C@H](N)C(=O)O; Dab = NCC[C@H](N)C(=O)O; Nva = CCC[C@H](N)C(=O)O; Dap = NC[C@H](N)C(=O)O; βAla = NCCC(=O)O

Molecular target: T1, Disintegrin and metalloproteinase domain-containing protein 8 (Homo sapiens, UniProt P78325)
T1 sequence (P78325 whole entry): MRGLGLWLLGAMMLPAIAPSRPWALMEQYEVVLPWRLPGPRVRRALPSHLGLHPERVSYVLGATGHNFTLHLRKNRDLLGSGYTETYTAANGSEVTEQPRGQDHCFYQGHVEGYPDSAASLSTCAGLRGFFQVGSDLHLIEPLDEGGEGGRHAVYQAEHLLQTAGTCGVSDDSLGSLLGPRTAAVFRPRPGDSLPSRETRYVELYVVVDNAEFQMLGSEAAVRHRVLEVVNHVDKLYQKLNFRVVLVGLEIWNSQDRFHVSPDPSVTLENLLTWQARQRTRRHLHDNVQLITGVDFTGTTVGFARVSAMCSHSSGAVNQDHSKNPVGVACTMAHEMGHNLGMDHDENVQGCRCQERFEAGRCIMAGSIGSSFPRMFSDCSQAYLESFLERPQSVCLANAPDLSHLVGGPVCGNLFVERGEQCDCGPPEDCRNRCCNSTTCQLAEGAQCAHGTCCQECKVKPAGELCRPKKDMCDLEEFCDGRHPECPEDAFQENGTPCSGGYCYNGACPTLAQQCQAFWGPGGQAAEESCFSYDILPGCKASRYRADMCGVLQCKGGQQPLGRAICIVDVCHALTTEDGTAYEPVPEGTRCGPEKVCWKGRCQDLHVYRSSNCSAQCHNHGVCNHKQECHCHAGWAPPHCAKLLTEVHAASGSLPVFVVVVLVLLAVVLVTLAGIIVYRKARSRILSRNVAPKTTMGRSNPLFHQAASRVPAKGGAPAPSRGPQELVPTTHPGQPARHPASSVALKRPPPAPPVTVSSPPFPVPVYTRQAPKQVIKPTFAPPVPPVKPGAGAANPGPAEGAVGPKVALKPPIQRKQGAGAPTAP
Test: Inhibition of ADAM8 (unknown origin) expressed in African green monkey COS7 cells co-expressing CD23 assessed as inhibition of CD23 shedding after 6 hrs by ELISA
Format: cell-based, COS-7
Summary of the method: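 COS7 cells co-transfected with CD23 and ADAM8 cDNA, seeded at 2 × 10^5 cells/well and exposed to peptide at 10 nM–10 μM for 6 h. Supernatant CD23 measured by sandwich ELISA: biotinylated anti-CD23 monoclonal antibody, 2 h at room temperature, streptavidin–HRP 1 h, TMB substrate, absorbance at 405 nm. Samples in duplicate against 400–12.5 units/mL standards. IC50 derived.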

Compound	IC50
CC(C)C[C@@H]1NC(=O)[C@H](CCCNC(=N)N)NC(=O)[C@H](CCCCN)NC(=O)[C@H](CC(=O)O)NC(=O)[C@H](CCCCN)NC(=O)C[C@@H](C(=O)O)NC1=O (KDKRLD-OH; lactam N-6)	420 nM
CC(C)C[C@@H]1NC(=O)[C@H](CCCNC(=N)N)NC(=O)[C@H](CCCCN)NC(=O)[C@H](CC(=O)O)NC(=O)[C@H](CCCCN)NC(=O)[C@H](CO)NC1=O (cyclo(DKRLSK))	240 nM
CC(C)C[C@@H]1NC(=O)[C@H](CCCNC(=N)N)NC(=O)[C@H](CCCCN)NC(=O)[C@H](CC(=O)O)NC(=O)[C@H](CCCCN)NC(=O)C[C@H](CO)NC1=O (cyclo(DKRL[β3hS]K))	157 nM
CC(C)C[C@@H]1NC(=O)[C@H](CCCNC(=N)N)NC(=O)[C@H](CCCCN)NC(=O)[C@H](CC(=O)O)NC(=O)[C@H](CCCCN)NC(=O)CCNC1=O (cyclo(DKRL[βAla]K))	1650 nM
CCCC[C@@H]1NC(=O)[C@H](CCCNC(=N)N)NC(=O)[C@H](CCCCN)NC(=O)[C@H](CC(=O)O)NC(=O)[C@H](CCCCN)NC(=O)CCNC1=O (cyclo(DKR[Nle][βAla]K))	378 nM
CCC[C@@H]1NC(=O)[C@H](CCCNC(=N)N)NC(=O)[C@H](CCCCN)NC(=O)[C@H](CC(=O)O)NC(=O)[C@H](CCCCN)NC(=O)CCNC1=O (cyclo(DKR[Nva][βAla]K))	452 nM
CC(C)CC[C@@H]1NC(=O)[C@H](CCCNC(=N)N)NC(=O)[C@H](CCCCN)NC(=O)[C@H](CC(=O)O)NC(=O)[C@H](CCCCN)NC(=O)C[C@H](CO)NC1=O (cyclo(DKR[hLeu][β3hS]K))	142 nM
CC(C)CC[C@@H]1NC(=O)[C@H](CCCNC(=N)N)NC(=O)[C@H](CCCCN)NC(=O)[C@H](CC(=O)O)NC(=O)[C@H](CCCCN)NC(=O)CCNC1=O (cyclo(DKR[hLeu][βAla]K))	220 nM
CC(C)(C)C[C@@H]1NC(=O)[C@H](CCCNC(=N)N)NC(=O)[C@H](CCCCN)NC(=O)[C@H](CC(=O)O)NC(=O)[C@H](CCCCN)NC(=O)CCNC1=O (cyclo(DKR[tBuAla][βAla]K))	256 nM
CC(C)C[C@@H]1NC(=O)[C@H](CCCCNC(=N)N)NC(=O)[C@H](CCCCN)NC(=O)[C@H](CC(=O)O)NC(=O)[C@H](CCCCN)NC(=O)C[C@H](CO)NC1=O (cyclo(DK[hArg]L[β3hS]K))	368 nM
CC(C)C[C@@H]1NC(=O)[C@H](CCCNC(=N)N)NC(=O)[C@H](CCN)NC(=O)[C@H](CC(=O)O)NC(=O)[C@H](CCCCN)NC(=O)CCNC1=O (cyclo(D[Dab]RL[βAla]K))	> 5000 nM
CC(C)C[C@@H]1NC(=O)[C@H](CCCNC(=N)N)NC(=O)[C@H](CN)NC(=O)[C@H](CC(=O)O)NC(=O)[C@H](CCCCN)NC(=O)CCNC1=O (cyclo(D[Dap]RL[βAla]K))	> 5000 nM
CC(C)C[C@@H]1NC(=O)[C@H](CCCNC(=N)N)NC(=O)[C@H](CCCC[N+](C)(C)C)NC(=O)[C@H](CC(=O)O)NC(=O)[C@H](CCCCN)NC(=O)CCNC1=O (cyclo(D[Lys(Me3)]RL[βAla]K))	> 10000 nM
CC(C)C[C@@H]1NC(=O)[C@H](CCCNC(=N)N)NC(=O)[C@H](CCCN)NC(=O)[C@H](CC(=O)O)NC(=O)[C@H](CCCCN)NC(=O)CCNC1=O (cyclo(D[Orn]RL[βAla]K))	> 5000 nM
CC(C)C[C@@H]1NC(=O)[C@H](CCCNC(=N)N[N+](=O)[O-])NC(=O)[C@H](CCCCN)NC(=O)[C@H](CC(=O)O)NC(=O)[C@H](CCCCN)NC(=O)C[C@H](CO)NC1=O (cyclo([Arg(NO2)]L[β3hS]KDK))	1240 nM
CC(C)C[C@@H]1NC(=O)[C@H](CCCNC(=N)N[N+](=O)[O-])NC(=O)[C@H](CCCCN)NC(=O)[C@H](CC(=O)O)NC(=O)[C@H](CCCCN)NC(=O)CCNC1=O (cyclo([Arg(NO2)]L[βAla]KDK))	2350 nM
CC(C)C[C@@H]1NC(=O)[C@H](CCCNC(N)=O)NC(=O)[C@H](CCCCN)NC(=O)[C@H](CC(=O)O)NC(=O)[C@H](CCCCN)NC(=O)C[C@H](CO)NC1=O (cyclo([Cit]L[β3hS]KDK))	192 nM
CC(C)C[C@@H]1NC(=O)[C@H](CCCNC(N)=O)NC(=O)[C@H](CCCCN)NC(=O)[C@H](CC(=O)O)NC(=O)[C@H](CCCCN)NC(=O)CCNC1=O (cyclo([Cit]L[βAla]KDK))	890 nM
